One data set has as its target Cannabinoid receptor 1 (Homo sapiens, UniProt P21554). Put plainly: biochemical. In kind it is cell-based, CHO.
The next data set addresses Cannabinoid receptor 2 (Homo sapiens, UniProt P34972). Put plainly: Displacement of specific CP-55940 binding in CHO cells stably transfected with human cannabinoid receptor 2. In kind it is cell-based.
The test system of another data set is Rattus norvegicus. Put plainly: Antagonism of CP-55940 induced hypotension in rat expressed as effective dose upon peroral administration. Conditions: po.
In another data set the test system is Mus musculus. The data set can be described thus: Antagonism of WIN-55212-2 induced hypothermia in mice expressed as least effective dose upon peroral administration. In kind it is functional.
A short description of data set [1]: Partition coefficient (logP) (HPLC). In kind it is physicochemical. Conditions: octanol/water. The method in brief:
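logP was measured with a validated reverse-phase HPLC method.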

Another data set concerns the target P-glycoprotein (ABCB1) (Homo sapiens, UniProt P08183). The data set can be described thus: P-glycoprotein-based membrane transport factor, expressed as the ratio of the bottom to top transport and top to bottom transport. Conditions: not told.

Here are results for 17 compounds from ChEMBL document CHEMBL1143468, “Novel 3,4-diarylpyrazolines as potent cannabinoid CB1 receptor antagonists with lower lipophilicity” (Bioorg Med Chem Lett, 2005).

P-glycoprotein (ABCB1), sequence (P08183 whole entry): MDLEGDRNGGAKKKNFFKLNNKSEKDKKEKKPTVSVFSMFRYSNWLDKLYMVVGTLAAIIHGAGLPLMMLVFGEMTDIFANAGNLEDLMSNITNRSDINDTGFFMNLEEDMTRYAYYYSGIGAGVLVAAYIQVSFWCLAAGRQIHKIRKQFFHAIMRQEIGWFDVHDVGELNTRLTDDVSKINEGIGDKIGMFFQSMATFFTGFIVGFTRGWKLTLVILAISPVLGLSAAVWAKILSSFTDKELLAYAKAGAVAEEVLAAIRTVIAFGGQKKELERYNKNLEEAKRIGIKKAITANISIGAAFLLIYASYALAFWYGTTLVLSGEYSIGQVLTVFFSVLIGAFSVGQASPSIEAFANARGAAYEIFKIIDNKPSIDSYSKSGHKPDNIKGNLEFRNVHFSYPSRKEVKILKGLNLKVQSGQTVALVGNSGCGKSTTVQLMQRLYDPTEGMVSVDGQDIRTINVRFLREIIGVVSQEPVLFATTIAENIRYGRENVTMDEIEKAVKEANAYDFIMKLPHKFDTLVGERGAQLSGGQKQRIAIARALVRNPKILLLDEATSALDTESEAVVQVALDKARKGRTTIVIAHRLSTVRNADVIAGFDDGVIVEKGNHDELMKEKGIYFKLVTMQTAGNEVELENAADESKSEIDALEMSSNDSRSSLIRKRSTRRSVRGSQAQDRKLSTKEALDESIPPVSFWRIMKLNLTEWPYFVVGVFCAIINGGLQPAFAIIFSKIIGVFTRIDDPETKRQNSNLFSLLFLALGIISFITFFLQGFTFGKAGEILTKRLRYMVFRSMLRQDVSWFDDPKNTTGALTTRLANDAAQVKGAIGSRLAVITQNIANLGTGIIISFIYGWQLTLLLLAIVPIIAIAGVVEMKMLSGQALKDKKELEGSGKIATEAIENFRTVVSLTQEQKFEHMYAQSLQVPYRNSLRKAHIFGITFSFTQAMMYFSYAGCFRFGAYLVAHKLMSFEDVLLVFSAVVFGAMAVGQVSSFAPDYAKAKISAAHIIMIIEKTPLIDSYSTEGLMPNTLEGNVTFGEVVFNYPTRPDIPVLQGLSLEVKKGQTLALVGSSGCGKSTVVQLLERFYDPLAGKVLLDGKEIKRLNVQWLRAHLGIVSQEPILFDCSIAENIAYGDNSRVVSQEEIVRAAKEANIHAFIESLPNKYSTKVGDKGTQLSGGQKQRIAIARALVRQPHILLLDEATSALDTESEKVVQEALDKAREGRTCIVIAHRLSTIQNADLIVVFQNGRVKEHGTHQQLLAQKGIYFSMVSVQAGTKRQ
Cannabinoid receptor 1, sequence (P21554 whole entry): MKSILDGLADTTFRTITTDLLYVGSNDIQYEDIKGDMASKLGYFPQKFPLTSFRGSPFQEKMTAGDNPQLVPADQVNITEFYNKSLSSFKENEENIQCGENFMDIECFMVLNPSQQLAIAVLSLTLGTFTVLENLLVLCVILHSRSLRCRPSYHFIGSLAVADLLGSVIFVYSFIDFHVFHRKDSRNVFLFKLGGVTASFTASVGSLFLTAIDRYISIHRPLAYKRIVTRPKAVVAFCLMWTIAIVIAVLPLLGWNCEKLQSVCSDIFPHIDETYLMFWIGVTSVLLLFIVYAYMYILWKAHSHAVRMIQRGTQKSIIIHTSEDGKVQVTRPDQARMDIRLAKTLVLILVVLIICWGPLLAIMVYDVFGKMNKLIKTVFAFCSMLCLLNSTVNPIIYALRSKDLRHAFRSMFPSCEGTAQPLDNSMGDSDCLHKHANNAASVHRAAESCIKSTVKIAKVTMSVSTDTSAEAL
Cannabinoid receptor 2, sequence (P34972 whole entry): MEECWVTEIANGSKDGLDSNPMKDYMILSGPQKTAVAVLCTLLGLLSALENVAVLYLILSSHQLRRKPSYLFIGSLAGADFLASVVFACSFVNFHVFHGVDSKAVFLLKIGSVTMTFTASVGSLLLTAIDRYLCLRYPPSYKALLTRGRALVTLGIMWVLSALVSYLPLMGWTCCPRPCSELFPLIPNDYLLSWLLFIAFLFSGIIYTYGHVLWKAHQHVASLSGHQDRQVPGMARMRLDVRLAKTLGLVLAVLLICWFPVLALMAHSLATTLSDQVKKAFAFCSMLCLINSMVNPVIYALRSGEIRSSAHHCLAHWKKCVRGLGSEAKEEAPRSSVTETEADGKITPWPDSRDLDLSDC

`C/N=C(\NS(=O)(=O)N1CCSCC1)N1CC(c2ccccc2)C(c2ccc(Cl)cc2)=N1` (stereo not drawn): the Ki (in general, a dissociation constant, usually derived from enzyme kinetics or from competition with a known ligand) at Cannabinoid receptor 1 stood at 0.024 µM; on Cannabinoid receptor 2, 3.53 µM.

For the compound `CCN(CC)S(=O)(=O)N=C(NC(C)C)N1CC(c2ccccc2)C(c2ccc(Cl)cc2)=N1` (stereo not drawn), the values for the Ki at Cannabinoid receptor 1 and on Cannabinoid receptor 2 were 0.06 µM and 2.75 µM, respectively.

For `CCN(C)S(=O)(=O)NC(=NC)N1CC(c2ccccc2)C(c2ccc(Cl)cc2)=N1` (stereo not drawn), the Ki on Cannabinoid receptor 1 was 0.117 µM; on Cannabinoid receptor 2, 1.87 µM.

Take `Cc1c(C(=O)NN2CCCCC2)nn(-c2ccc(Cl)cc2Cl)c1-c1ccc(Cl)cc1` [RIMONABANT]: the ED50 (commonly the dose at which the effect has come halfway, by size or by number of responders) in the data set on Rattus norvegicus was 3.2 mg/kg. In the data set with Mus musculus, this compound had an LED of 3 mg/kg.

On to `CC/N=C(\NS(=O)(=O)N(CC)CC)N1CC(c2ccccc2)C(c2ccc(Cl)cc2)=N1` (stereo not drawn), for which the Ki at Cannabinoid receptor 1 is 0.209 µM; at Cannabinoid receptor 2, 2.86 µM.

In turn, `CN/C(=N\S(=O)(=O)c1ccc(Cl)cc1)N1C[C@H](c2ccccc2)C(c2ccc(Cl)cc2)=N1` [IBIPINABANT] returned an ED50 with Rattus norvegicus of 5.5 mg/kg. In data set [1], the logP – broadly, the decadic logarithm of the partition coefficient of the neutral form, usually between octanol and water – came out at 5.1. In the data set with Mus musculus, this compound displayed an LED of 3 mg/kg.

Take `C/N=C(\NS(=O)(=O)N1CCOCC1)N1CC(c2ccccc2)C(c2ccc(Cl)cc2)=N1` (stereo not drawn): the ED50 with Rattus norvegicus was 27 mg/kg. In addition, the logP in data set [1] is 3.8. At Cannabinoid receptor 2, this compound gave a Ki of 5.37 µM. The LED in the data set with Mus musculus was 3 mg/kg.

For the compound `CN/C(=N\S(=O)(=O)N1CCCCCC1)N1CC(c2ccccc2)C(c2ccc(Cl)cc2)=N1` (stereo not drawn), the Ki on Cannabinoid receptor 1 amounted to 0.155 µM; on Cannabinoid receptor 2 it was 1.03 µM.

Take `CN=C(NS(=O)(=O)N1CCS(=O)(=O)CC1)N1CC(c2ccccc2)C(c2ccc(Cl)cc2)=N1` (stereo not drawn): the Ki on Cannabinoid receptor 1 was found to be 0.832 µM.

In the data set on Rattus norvegicus, `CCN(CC)S(=O)(=O)NC(=NC)N1CC(c2cccnc2)C(c2ccc(Cl)cc2)=N1` (stereo not drawn) came in with an ED50 of more than 30 mg/kg. Moreover, the Ki at Cannabinoid receptor 1 amounted to 0.141 µM; at Cannabinoid receptor 2, 9.08 µM. In addition, the efflux ratio (commonly the permeability from basolateral to apical divided by that in the opposite direction, in the common usage) at P-glycoprotein (ABCB1) worked out at 3.4. Further, in data set [1], the logP was 3.2.

In the case of `C/N=C(\NS(=O)(=O)N(C)C)N1CC(c2ccccc2)C(c2ccc(Cl)cc2)=N1` (stereo not drawn), at Cannabinoid receptor 2, affinity was put at a Ki of 3.83 µM.

Regarding `CNC(=NS(=O)(=O)N1CCCCCCC1)N1CC(c2ccccc2)C(c2ccc(Cl)cc2)=N1` (stereo not drawn), the Ki on Cannabinoid receptor 1 was 0.125 µM; on Cannabinoid receptor 2, 2.58 µM.

Consider `CN=C(NS(=O)(=O)N1CCCC1)N1CC(c2ccccc2)C(c2ccc(Cl)cc2)=N1` (stereo not drawn), for which the Ki was 0.231 µM on Cannabinoid receptor 1 and 1.6 µM on Cannabinoid receptor 2.

With `CNC(=NS(=O)(=O)N1CCCCC1)N1CC(c2ccccc2)C(c2ccc(Cl)cc2)=N1` (stereo not drawn), the affinity on Cannabinoid receptor 2, expressed as Ki, was 1.32 µM.

With `C/N=C(\NS(=O)(=O)N(C)C(C)C)N1CC(c2ccccc2)C(c2ccc(Cl)cc2)=N1` (stereo not drawn), the values for the Ki on Cannabinoid receptor 1 and at Cannabinoid receptor 2 were 0.032 µM and 1.13 µM, respectively.

As for `CN/C(=N\S(=O)(=O)N1CCCCC1)N1C[C@H](c2ccccc2)C(c2ccc(Cl)cc2)=N1`, in the data set with Rattus norvegicus, the ED50 worked out at 8 mg/kg. The efflux ratio on P-glycoprotein (ABCB1) came to 1.4. In data set [1], this compound had a log partition coefficient (logP) of 4.8. In the data set with Mus musculus, this compound came in with an LED of 10 mg/kg.

In turn, `CCN(CC)S(=O)(=O)N/C(=N\C)N1CC(c2ccccc2)C(c2ccc(Cl)cc2)=N1` (stereo not drawn) gave an ED50 with Rattus norvegicus of 20 mg/kg. Besides, the Ki at Cannabinoid receptor 1 is 0.03 µM; at Cannabinoid receptor 2, 3.27 µM. Further, the efflux ratio on P-glycoprotein (ABCB1) was 1.5. Moreover, the logP in data set [1] was determined as 4.8. For the same compound, in the data set with Mus musculus, the LED was 3 mg/kg.
